The values below come from ChEMBL document CHEMBL1154340, “Biphenyls from Berberis koreana” (J Nat Prod, 2009).

One data set deals with SK-MEL-2. As to the kind of experiment: Cytotoxicity against human SK-MEL-2 cells by SRB assay. It is filed as functional, cell-based.
In a further data set the test system is SK-OV-3. Description: Cytotoxicity against human SKOV3 cells by SRB assay. Format: functional, cell-based. (In general: Sulforhodamine B stains cellular protein and so reports cell mass.)
In another data set the test system is HCT-15. Description: Cytotoxicity against human HCT15 cells by SRB assay. Format: functional, cell-based.
Another data set concerns A549. As to the kind of experiment: Cytotoxicity against human A549 cells by SRB assay. Format: functional, cell-based.
Data set [1] is described as follows: Cytotoxicity against mouse BV2 cells by MTT assay. The conditions noted are these: bv-2. It is filed as cell-based. In a few lines:
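Viability of the same cultures determined by MTT (3-[4,5-dimethylthiazol-2-yl]-2,5-diphenyltetrazolium bromide) assay.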
(Formazan colour is commonly taken as a measure of viable cells.)

For a further data set, the system named is BV-2. Description: Antiinflammatory activity in mouse BV2 cells assessed as effect on LPS-stimulated nitrite accumulation after 24 hrs by Griess reagent method. Format: functional, cell-based. The conditions noted are these: BV-2, 24 h. The gist of the method:
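Nitrite, the stable NO oxidation product, measured in culture supernatant by Griess reaction: 50 µL supernatant mixed with equal volume of reagent (1% sulfanilamide, 0.1% N-1-naphthylethylenediamine dihydrochloride in 5% phosphoric acid). Absorbance at 540 nm read after 10 min. Sodium nitrite standard used for quantitation. L-NMMA served as positive control. IC50 values reported.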

In the case of `COc1cc2c(oc3cc(O)ccc32)c(OC)c1O`, the IC50 in the data set on SK-MEL-2, with SK-OV-3, with HCT-15 and in the data set with A549 was more than 10 µM each time.

For the compound `COc1cc(O)cc(-c2ccccc2)c1`, the IC50 in the data set with SK-MEL-2, in the data set with SK-OV-3, with HCT-15 and in the data set on A549 was more than 10 µM throughout.

For `COc1cc(-c2ccccc2)cc(Oc2c(OC)cc([C@@H](O)[C@H](O)CO)cc2OC)c1O` [BERBEKORIN A], the figures for the IC50 in the data set on SK-MEL-2, in the data set with HCT-15 and with A549 were 4.4 µM, 7 µM and 8.2 µM, respectively. For the same compound, the Activity entry in data set [1] is reported as “Toxic”.

`COc1cc2c(oc3cccc(O)c32)c(OC)c1O`: the IC50 in the data set with SK-MEL-2, in the data set with SK-OV-3, with HCT-15 and with A549 was more than 10 µM each time.

Regarding `COc1cc(-c2ccccc2)cc(OC)c1OC` [METHOXY AUCUPARIN], the IC50 (as a rule, the concentration that gives 50% inhibition) in the data set with SK-MEL-2 was more than 10 µM; in the data set on SK-OV-3, more than 10 µM; in the data set on BV-2 it was 21.9 µM; in the data set with HCT-15, more than 10 µM; in the data set with A549, more than 10 µM.

Regarding `COc1cc(OC)cc(-c2ccc(O)cc2)c1`, the IC50 in the data set with SK-MEL-2, in the data set on SK-OV-3, in the data set with HCT-15 and in the data set on A549 was more than 10 µM in each case.

As to `COc1cc(OC)cc(-c2ccccc2O)c1`, the IC50 with SK-MEL-2 is more than 10 µM; in the data set on SK-OV-3, more than 10 µM; in the data set with BV-2 it was 32.1 µM; in the data set with HCT-15, more than 10 µM; in the data set with A549, more than 10 µM.

Take `COc1ccc2c(oc3c(OC)c(OC)c(O)cc32)c1O`: the IC50 was more than 10 µM with SK-MEL-2; more than 10 µM in the data set with SK-OV-3; 33 µM with BV-2; more than 10 µM in the data set with HCT-15; more than 10 µM in the data set on A549.

Regarding `COc1cc(-c2ccccc2O)cc(OC)c1O`, the IC50 in the data set on SK-MEL-2, in the data set with SK-OV-3, in the data set with HCT-15 and with A549 was more than 10 µM in each case.

In the case of `COc1cc2c(oc3ccccc32)c(OC)c1O` [ERIOBOFURAN], the 50% inhibitory concentration (IC50) in the data set on SK-MEL-2, with SK-OV-3, with HCT-15 and in the data set on A549 was more than 10 µM in each case.

Take `COc1cc(-c2ccccc2)cc(OC)c1O` [AUCUPARIN]: the IC50 in the data set on SK-MEL-2, with SK-OV-3, in the data set with HCT-15 and in the data set on A549 was more than 10 µM each time.

As to `COc1cc(OC)cc(-c2ccccc2)c1`, the IC50 in the data set with SK-MEL-2, in the data set with SK-OV-3, with HCT-15 and with A549 was more than 10 µM each time.

`COc1cc(-c2ccccc2O)cc(OC)c1OC`: the IC50 with SK-MEL-2 is more than 10 µM; in the data set with SK-OV-3, more than 10 µM; with BV-2, 50.6 µM; with HCT-15, more than 10 µM; with A549 it was more than 10 µM.

Consider `COc1cc(-c2ccccc2)cc(O)c1O`, for which the IC50 in the data set on SK-MEL-2, with SK-OV-3, in the data set on HCT-15 and in the data set on A549 was more than 10 µM in each case.
